Pemphigus Ab inh: blocks pemphigus antibody binding to human desmoglein-3. P32926. DSG3-coupled beads, scFv-anti-DSG3-GFP binding, flow cytometry; hits give low values. binding (percent of control), % at 10 µM. hit rate 0.48% among 310,000. AID 588358;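 active = binding more than 3 SD below its plate's average and above zero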;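 note: hits lower antibody fragment binding to DSG3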
UBC13 polyUb: inhibitors of human UBC13 polyubiquitin chain formation. TR-FRET. inhibition, % at 20 µM. hit rate 0.47% among 330,000; in the data active = inhibition above about 45%, passing the limit was not always enough
Target sequence (P61088 whole entry, looked up): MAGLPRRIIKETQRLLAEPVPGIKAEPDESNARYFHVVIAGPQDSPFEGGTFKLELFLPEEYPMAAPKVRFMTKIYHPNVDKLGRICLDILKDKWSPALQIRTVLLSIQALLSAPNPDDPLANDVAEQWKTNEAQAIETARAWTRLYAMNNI
MEKK2 mut-MEK5: signal of MEK5 binding to mutant human MEKK2 PB1 domain. percent response, % at 10 µM. bead flow cytometry, Alexa488-MEK5 binding to MEKK2 mutant. hit rate 0.35% among 290,000. AID 1530; in the data active = percent response above about 24%, passing the limit was not always enough
Apaf1 inhib: human Apaf-1 inhibition; O14727; AID 489030; hit rate 0.71% among 330,000; reconstituted apoptosome caspase-3 activity, DEVD-Rh110 fluorescence; inhibition, % at 20 µM; active = inhibition of at least 40% at 20 µM
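Material: cell-free apoptosome with Apaf-1, procaspase-3 and caspase-9; Buffer or medium: Hepes pH 7.5 with detergent and BSA; Reagent: cytochrome c trigger plus (Z-DEVD)2-Rh110 caspase-3 substrate; Times: compound with Apaf-1, dATP, procaspase-3 30 min, then 50 min reaction, room temperature; Technique: Rh110 fluorescence intensity.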
MEKK3 PB1 HTS: MEKK3-MEK5 PB1 interaction, increase or decrease | binding response (% of control), % at 10 µM | hit rate 1.4% among 290,000 | bead-based flow cytometry, Alexa488-MEK5 binding to MEKK3; actives lie on both sides; 0 = blocked by unlabeled MEK5, 100 = vehicle;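 active = binding response more than 3 SD above or below the average of its plate-row segment, actives on both sides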;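 note: Alexa488 bead fluorescence after subtracting the streptavidin-only scavenger bead signal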
MEKK2 WT-MEK5: raises or lowers MEK5 binding to wildtype human MEKK2 PB1 domain; Q9Y2U5; binding response (% of control), % at 10 µM; hit rate 1.1% among 290,000; bead flow cytometry, Alexa488-MEK5 binding to MEKK2 WT; actives lie on both sides; in the data active = binding response below about 67% or above about 130%
MEKK2wt confirm: raises or lowers MEK5 binding to wildtype human MEKK2, retest | shares compounds with MEKK3 PB1 HTS | bead flow cytometry, Alexa488-MEK5 binding to MEKK2 WT; actives lie on both sides | binding response (% of control), % at 10 µM | hit rate 2.4% among 5,900 | AID 1892; in the data active = binding response below about 16% or above about 210%; inactive = in between
MEKK2mut confirm: signal of MEK5 binding to mutant human MEKK2, retest; shares compounds with MEKK3 PB1 HTS; hit rate 2% among 5,900; percent response, % at 10 µM; bead flow cytometry, Alexa488-MEK5 binding to MEKK2 mutant; in the data active = percent response mostly above about 71%, no sharp cut-off; inactive = mostly below about 38%;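 note: higher means compound restores mutant binding toward wildtype level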
MEKK3 confirm: confirmation of inhibitors of MEK5 binding to human MEKK3 | hit rate 1.8% among 5,900 | AID 1894 | shares compounds with MEKK3 PB1 HTS | bead flow cytometry, Alexa488-MEK5 binding to MEKK3; hits give low values | binding response (% of control), % at 10 µM;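 active = binding response below 72% of control, or above a set upper limit, though filed actives all read lower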;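 note: lower values mean stronger disruption of MEK5 binding to MEKK3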
Of the large screens only hits and unclear results are named; the others gave an inactive call (follow-up assays come after a bar, where shown); [ ] = another dose, or the depositor's remark. Most compounds without a hit are left out; they make up all but 3.2% or so of the library.

CCN(CC)CCN(C(=O)c1ccc(S(=O)(=O)N(C)C2CCCCC2)cc1)c1nc2c(C)cccc2s1	Pemphigus Ab inh inconclusive
O=C(C[n+]1cccc2ccccc21)c1ccc(Br)cc1	MEKK2 mut-MEK5 234, MEKK3 PB1 HTS 24[inhibitor] (no result: MEKK2 WT-MEK5) | MEKK2wt confirm inactive | MEKK2mut confirm inactive | MEKK3 confirm inactive
CC(C)(C)NC(=O)NC(=O)CN1CCN(C(c2ccccc2)c2ccccc2)CC1	MEKK3 PB1 HTS 157 | MEKK2wt confirm inactive | MEKK2mut confirm inactive | MEKK3 confirm inactive
CC(=O)c1cccc(NC(=O)COc2ccc3oc(=O)cc(C)c3c2)c1	none
C[C@H]1CN([C@@H](C)CO)C(=O)c2cc(Br)cnc2O[C@H]1CN(C)C(=O)C1CCC1	none (no result: UBC13 polyUb, MEKK2 mut-MEK5, Apaf1 inhib, MEKK3 PB1 HTS, MEKK2 WT-MEK5)
O=C([C@@H]1CC=C[C@@H]2CCN(C3CC3)C(=O)[C@@H]21)N1CCN(c2ccccc2)CC1	MEKK3 PB1 HTS 80[inhibitor] | MEKK2wt confirm inactive | MEKK2mut confirm inactive | MEKK3 confirm inactive
O=C(CCCCCN1C(=O)[C@@H]2Cc3ccccc3CN2C1=O)Nc1ccccc1F	none
CS(=O)(=O)N(CC(=O)Nc1ccccc1C(=O)N1CCOCC1)c1ccc(Cl)cc1	MEKK3 PB1 HTS 44[inhibitor], MEKK2 WT-MEK5 43[inhibitor] | MEKK2wt confirm inactive | MEKK2mut confirm inactive | MEKK3 confirm inactive
COc1ccc2[nH]c3c(c2c1)CCN1C(=O)C(CC(=O)NC/C=C(\C)CCC=C(C)C)C[C@H](C(=O)N(C(C)C)C(C)C)[C@@]31C (stereo partly specified)	none (no result: UBC13 polyUb, MEKK2 mut-MEK5, MEKK3 PB1 HTS, MEKK2 WT-MEK5)
O=C(Nc1ccc(N2CCOCC2)cc1)C1CCCCC1	MEKK3 PB1 HTS 82[inhibitor] | MEKK2wt confirm inactive | MEKK2mut confirm inactive | MEKK3 confirm inactive
CS(=O)(=O)N1CCN(c2ccc([N+](=O)[O-])cc2F)CC1	MEKK3 PB1 HTS 75.0[inhibitor] | MEKK2wt confirm inactive | MEKK2mut confirm inactive | MEKK3 confirm inactive
CCN(CC)S(=O)(=O)c1ccc(C)c(NC(=O)Cn2c(=O)cnc3ccccc32)c1	MEKK3 PB1 HTS 160 | MEKK2wt confirm inactive | MEKK2mut confirm inactive | MEKK3 confirm inactive
O=C(c1ccc(Cl)cc1)C1CCCN(Cc2cnn(-c3ccccc3)c2)C1 (stereo unspecified)	MEKK2 WT-MEK5 148 (no result: Pemphigus Ab inh) | MEKK2wt confirm inactive | MEKK2mut confirm inactive | MEKK3 confirm inactive
Cc1ccc(S(=O)(=O)N2C[C@@H]3[C@H]4CC[C@H](C4)[C@@H]3[C@@H](C)[C@@H]2c2ccn([Si](C(C)C)(C(C)C)C(C)C)c2)cc1	none (no result: UBC13 polyUb, MEKK2 mut-MEK5, MEKK3 PB1 HTS, MEKK2 WT-MEK5)
Cn1ncc(C(=O)Nc2ccc(Cl)cc2)c1C(F)(F)F	MEKK3 PB1 HTS 74[inhibitor] | MEKK2wt confirm inactive | MEKK2mut confirm inactive | MEKK3 confirm inactive
CSc1cccc(NC(=S)N(CCCN2CCCC2)Cc2cccn2Cc2ccc(Cl)cc2)c1	MEKK2 mut-MEK5 94.0, MEKK2 WT-MEK5 270.0 | MEKK2wt confirm 245.0 | MEKK2mut confirm 77.0 | MEKK3 confirm inactive
CCOC(=O)NS(=O)(=O)c1ccc(CCNC(=O)c2cc(C)on2)cc1	none
CN1CCN(c2ccccc2NC(=O)c2ccc(-c3ccc(Cl)cc3Cl)o2)CC1	MEKK2 WT-MEK5 156 | MEKK2wt confirm inactive | MEKK2mut confirm inactive | MEKK3 confirm inactive
CCCCn1c(N)c(N(CCOC)C(=O)COC(=O)CCOc2ccccc2C)c(=O)[nH]c1=O	none (no result: MEKK2 mut-MEK5, MEKK3 PB1 HTS, MEKK2 WT-MEK5)
CCOC(=O)N1CCN(C(=O)c2ccc3c(=O)n(CCc4ccccc4)c(=O)[nH]c3c2)CC1	MEKK3 PB1 HTS 125.0 | MEKK2wt confirm inactive | MEKK2mut confirm inactive | MEKK3 confirm inactive
COCC(=O)Nc1nnc(-c2ccc(C(C)(C)C)cc2)s1	MEKK3 PB1 HTS 144.0 | MEKK2wt confirm inactive | MEKK2mut confirm inactive | MEKK3 confirm inactive
CC(C)(C)c1ccc(-c2nnc(NC(=O)c3ccccc3)s2)cc1	none
C#CCOCCOCCOCCNc1nc(N2CCOCC2)nc(N2CCN(C(=O)CCCCCCCCCCNC(=O)[C@@H](CCSC)n3cc(CCO)nn3)CC2)n1	none (no result: MEKK2 mut-MEK5, MEKK3 PB1 HTS, MEKK2 WT-MEK5)
COc1cc(/C=N/S(=O)(=O)CCc2ccccc2)ccc1O	none
N#C/C(=C\c1cccs1)C(=O)NCc1ccco1	none
CCOc1ccc2ccc(OCC)c(/C=N/n3cnnc3)c2c1	none

Compound activity: PubChem, several laboratories
